# High-throughput results as filed in PubChem BioAssay.
# Most compounds without a hit are left out; they make up all but 1.8% or so of the library.
# Dynein transport = blocks dynein driven cargo transport along microtubules; 220,000 compounds, 0.47% hits; z-score, hits read low; 3617.4 mouse cells, GR-EGFP nuclear translocation imaging; test concentration mostly 20 µM; stimulated with dexamethasone, 1 µM; hits give low values;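 active = plate z-score of nuclear minus cytoplasmic receptor signal below a set negative limit, without overly bright fluorescence or cell loss, cut at about -3.5 in these data, passing the limit was not always enough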;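 also: z-score of nuclear minus cytoplasmic ring GR-EGFP intensity difference per well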
#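 Medium: Induction medium lacking tetracycline, stripped serum | Probe or stimulus: 1.0 µM final dexamethasone stimulus | Schedule: 48 h induction, then 1 h compound, then 30 min agonist, 37 °C | Signal: Automated 10x imaging of fixed Hoechst-stained cells | Evaluation: Per-cell GR-EGFP intensity, nucleus versus surrounding cytoplasmic ring, well-averaged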
# Furin inhibitor = blocks human furin protease activity; P09958; purified furin, fluorogenic substrate cleavage; inhibition, % at 20 µM or 30 µM; 220,000 compounds, 0.061% hits; in the data active = inhibition above about 25%
# Target sequence (P09958 108-714 limits assumed): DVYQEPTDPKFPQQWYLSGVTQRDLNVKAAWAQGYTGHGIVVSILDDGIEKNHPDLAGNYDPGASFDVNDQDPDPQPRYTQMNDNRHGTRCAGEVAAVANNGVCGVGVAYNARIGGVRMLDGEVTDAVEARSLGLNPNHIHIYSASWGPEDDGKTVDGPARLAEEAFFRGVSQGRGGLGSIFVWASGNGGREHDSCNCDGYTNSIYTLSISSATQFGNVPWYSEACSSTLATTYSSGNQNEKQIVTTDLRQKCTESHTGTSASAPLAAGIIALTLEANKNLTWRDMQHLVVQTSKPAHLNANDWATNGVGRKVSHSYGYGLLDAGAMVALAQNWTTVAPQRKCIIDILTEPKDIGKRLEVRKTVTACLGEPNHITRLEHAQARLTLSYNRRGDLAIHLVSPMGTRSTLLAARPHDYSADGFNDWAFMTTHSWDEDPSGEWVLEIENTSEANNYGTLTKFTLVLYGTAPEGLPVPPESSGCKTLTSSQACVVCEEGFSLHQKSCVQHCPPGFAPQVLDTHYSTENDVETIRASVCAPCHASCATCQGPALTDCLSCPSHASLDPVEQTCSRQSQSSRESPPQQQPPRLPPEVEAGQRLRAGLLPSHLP
# Autophagy HCS = modulators of autophagy. MEF GFP-LC3 puncta imaging; test concentration mostly 10 µM. calls only at 10 µM (by protocol). 190,000 compounds, 0.98% hits. AID 463193;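 active = percentage of spot-positive cells more than 3 SD above its plate mean, without a fluorescence outlier flag or 80% toxicity; inconclusive = no clear call, values can overlap the other calls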;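 also: spot-positive cell cutoff set from DMSO-treated cells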
# TNF death inh = blocks TNF-alpha induced death of Jurkat FADD-/- cells; Jurkat FADD-/- TNF necroptosis rescue, ATP luminescence, 24 h; 0 = TNF only, 100 = no-TNF cells; activation (protection from cell death), % at 10 µM; 220,000 compounds, 0.068% hits;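 active = activation, meaning protection from cell death, of at least 50% relative to plate controls; inactive = activation below 50%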;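 also: necroptosis triggered by 40 ng/mL TNF-alpha added together with compound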
# HSV augment = HSV replication enhancement | 220,000 compounds, 0.005% hits | maximum fold increase | AID 1956 | HSV replication augmentation in cells, fold increase; in the data active = maximum fold increase above about 1.5; inconclusive = no clear call, values can overlap the other calls; tested in PC3 cells
# zVAD death inh = blocks zVAD induced death of L929 cells | L929 zVAD necroptosis rescue, ATP luminescence, 24 h; with zVAD 60 µM | viability rescue, % at 10 µM | 220,000 compounds, 0.38% hits;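 active = activation, scaled between plate controls, above about 75%, limit read from the data; inactive = activation under that limit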;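 also: 0% = zVAD with DMSO and 100% = DMSO alone without zVAD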
# Active calls of the source: *; i = inactive; ? = inconclusive; . = no result given; + = active, no number.
SMILES,Dynein transport,Furin inhibitor,Autophagy HCS,TNF death inh,HSV augment,zVAD death inh
Clc1ccc(/C=C/c2ncc3ccccn23)cc1,-0.56,-45,i,-4,i,-1
CCc1ccc(-c2c(C)sc(NC(C)=O)c2C(N)=O)cc1,-0.55,-13,i,-15,i,78*
COc1ccc2c(C)cc(SCC(=O)N(C)C3CCS(=O)(=O)C3)nc2c1 (stereo not given),1.3,-17,+,1,i,0
O=C(Nc1cc(F)cc(F)c1)c1ccc(NCCc2ccccc2)c([N+](=O)[O-])c1,-1.7,-25,i,2,i,1
COc1cccc(NC(=O)c2cc([N+](=O)[O-])ccc2NC(=O)CNCC2CCCO2)c1 (stereo not given),1.3,-9,+,-2,i,-1
Cc1ccc(NC(=O)C2CCCN2C(=O)NC2CCCCC2)cc1 (stereo not given),0.028,-14,i,0,i,9
COC(=O)c1[nH]c2c(c1C)C(=O)CC(c1cccs1)C2 (stereo not given),2.1,-3,+,-17,i,-1
CC(=O)NCCC(=O)NCc1ccc(F)cc1,-0.11,-19,i,1,i,0
c1ccc2c(c1)oc1c(NCCCn3ccnc3)ncnc12,3.4,-3,+,-2,i,0
Cc1ccc(-c2ccc(=O)n(CC(=O)NCCCN3CCCCC3C)n2)cc1 (stereo not given),-0.62,-23,i,-2,i,2
CSCCC(NC(=O)c1cccc(S(=O)(=O)N2CCOCC2)c1)C(=O)Nc1cccc(C)c1 (stereo not given),0.47,0,i,3,i,0
Cc1ccc2nc(C)cc(Nc3ccc([N+](=O)[O-])cc3)c2c1,1.1,4,+,-17,i,-2
COC(=O)c1cc(=O)n(-c2ccc(F)cc2)c(=Nc2ccc(F)cc2)s1,-4.2*,-16,i,-15,i,.
O=C(C1=C(c2ccccc2)C(=O)c2ccccc2C1=O)c1ccccc1,-1.1,-33,+,-31,i,2
O=c1c(/C=N/Nc2ccccc2)c(Sc2nnnn2-c2ccccc2)nc2ccccn12,-2.2,5,+,0,.,-1
Cc1cccc(OCC(O)CN2C(C)(C)CC(O)CC2(C)C)c1 (stereo not given),-0.71,-11,+,-1,i,0
COc1cc2c(cc1OC)C1(CCCC1)CNC2c1cccc([N+](=O)[O-])c1 (stereo not given),1.4,-14,i,0,i,0
C=CCN1CC2(c3ccccc3)CN(CC=C)CC(c3ccccc3)(C1)C2=O,-0.74,-19,i,0,i,0
Fc1cccc(-c2cc3nc4c(c(N5CCC6(CC5)OCCO6)n3n2)CCCC4)c1,0.64,-13,+,0,i,5
Cc1sc(NC(=O)CCC(=O)O)c(C(N)=O)c1-c1ccccc1,0.34,-12,i,1,i,0
Cc1cccc(N2CCN(C(=S)Nc3ccc4nc(N5CCN(C)CC5)cc(C)c4c3)CC2)c1C,0.48,-2,+,-15,i,-4
Cc1cc(C)c2oc(-c3ccc(Cl)c(NC(=O)c4ccc(C#N)cc4F)c3)nc2c1,-0.56,-28,+,-5,.,0
CCc1nnc2n1N=C(c1ccc(-c3cc(Cl)ccc3Cl)o1)CS2,0.0085,3,+,1,i,1
COc1cc(NC(=S)NC2CC(C)(C)NC(C)(C)C2)c(OC)cc1Cl,-1.2,-14,i,2,i,1
Cc1nc(N2CCCCC2)nc(N2CCCCC2)c1C=O,-0.27,-30,i,-1,i,0
SMILES,Dynein transport,Furin inhibitor,Autophagy HCS,TNF death inh,HSV augment,zVAD death inh
N#C/C(=C/c1ccc(-c2ccc(S(N)(=O)=O)cc2)o1)c1nc2ccccc2s1,-5.4,-14,+,2,.,4
O=C(COc1ccc(C(=O)c2ccccc2)cc1)NCC(=O)Nc1ccccc1Br,-0.47,-10,i,1,i,1
Cc1ccc2nc(SCC(=O)Nc3cccc([N+](=O)[O-])c3)[nH]c2c1,-0.083,-10,i,-2,i,0
COc1ccccc1NC(=O)C1=C(C)Nc2nc(-c3cccs3)nn2C1c1cccc(O)c1 (stereo not given),2.1,8,+,-8,.,0
CCN1CCN(c2ccc(NC(=O)c3cccc(OCc4ccccc4)c3)cc2)CC1,-0.36,-6,i,4,i,1
CCN(CC)S(=O)(=O)c1ccc(C(=O)/C=C/c2ccc(-c3ccc([N+](=O)[O-])cc3)o2)cc1,-2.2,-5,.,0,i,0
COc1cc(CC(=O)OCC(=O)c2ccc3c(c2)OCCO3)cc(OC)c1OC,0.46,-11,+,-10,i,-2
CCN(CC)c1ccc(/C=C(/C#N)C(=O)NCc2ccccc2)o1,-0.2,2,+,2,?,5
N#Cc1cc2ccccc2nc1N,-0.062,-28,+,0,i,2
COC(=O)[C@@H]1C[C@@]2(O)[C@@H](O)[C@@H](O)[C@@H](O)C[C@H]2N1C/C=C/c1ccccc1,0.25,-13,.,0,i,0
CCCN(CCC)C(=O)Cn1c(=O)c2sccc2n2c(=S)sc(-c3ccccc3)c12,-1.4,-35,+,0,.,1
Cc1cccc2sc(NC(=O)C3CCCN(S(=O)(=O)c4cccc5nonc45)C3)nc12 (stereo not given),3.8,19,+,0,i,0
N#Cc1ccc(OCC(=O)OCC(=O)NCCC2=CCCCC2)cc1,0.8,-13,i,0,i,0
O=C1c2ccc(Oc3cccc([N+](=O)[O-])c3)cc2C(=O)N1c1ccccn1,-0.46,-26,i,1,i,12
COc1cc(OC)c(OC)cc1/C=N/Nc1nc2ccccc2[nH]1,0.11,-24,.,1,i,1
C/C(=N\NC(=O)c1ccc(N/N=C(\C)c2ccc(O)cc2)cc1)c1ccc(O)cc1,-0.22,6,.,-20,i,1
CCc1ccccc1NC(=O)Nc1cc(F)ccc1F,0.17,-12,i,1,i,3
O=C(CCCN1C(=O)c2ccccc2C1=O)Nc1sc2c(c1C(=O)NCc1ccco1)CCC2,-0.44,-22,i,0,i,0
C=CCc1cc(Cl)ccc1OCCOCCNC(C)(C)C,-0.67,-20,+,4,i,0
Cc1cc(C)c2c(N)c(C(=O)Nc3nccs3)sc2n1,-0.27,-22,i,4,i,5
CCn1c(C)c(CCC(=O)O)c(=O)n2nc(-c3ccccc3OC)cc12,-0.27,27*,i,0,i,1
COc1ccc(/C=N/n2c(=O)[nH]c3c([nH]c4ccc(C)cc43)c2=O)cc1CN1CCOCC1,0.93,32*,i,1,i,0
c1cncc(-c2nc(NCCCN3CCOCC3)c3c4c(sc3n2)CCC4)c1,0.11,-16,+,1,i,1
C=CCN1C(=O)N/C(=C/c2ccccc2OCC(=O)Nc2ccc(F)cc2)C1=O,0.17,-27,i,1,i,1
